From paper PMC2581794 (Bioorganic & medicinal chemistry, 2008)

What was measured:
[1] = molecular target: Lck (Homo sapiens, UniProt P06239); experiment: Photoaffinity-labeling; assay type: biochemical; conditions: for photolabeling of Lck in the presence of an ATP-competitive inhibitor of Lck: Figure S2, competition with ATP-competitive Lck inhibitor; for photolabeling efficiency of Lck (in words): compared with compound 1
How it was run: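 Commercial Lck photolabelled with biotin-tagged benzophenone ligands at 0, 3, 9, 18, 36, 90 and 180 µM. Western blot on PVDF: after blocking, streptavidin-HRP (1:10,000 in 3% non-fat milk/TBS-T) and ECL-Plus chemiluminescence. Bands quantified with background subtracted as 0%; 100% = maximal band of reference photoligand at 180 µM. EC50 from sigmoidal fit of triplicates (n = 3), with 95% CI.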

[2] = Decomposition of free photoligands under UV light; assay type: physicochemical; conditions: UV-A lamp λmax 350 nm, up to 30 min, HPLC
How it was run: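 Each probe at 30 µM in buffer was held on ice about 5 cm below six 15 W blacklight lamps (λmax 350 nm). Aliquots taken at 0, 10 and 30 min were analysed by RP-HPLC with UV detection at 280 nm. Intact probe concentration was estimated from chromatogram peak areas.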

Chain of Lck (P06239 whole entry): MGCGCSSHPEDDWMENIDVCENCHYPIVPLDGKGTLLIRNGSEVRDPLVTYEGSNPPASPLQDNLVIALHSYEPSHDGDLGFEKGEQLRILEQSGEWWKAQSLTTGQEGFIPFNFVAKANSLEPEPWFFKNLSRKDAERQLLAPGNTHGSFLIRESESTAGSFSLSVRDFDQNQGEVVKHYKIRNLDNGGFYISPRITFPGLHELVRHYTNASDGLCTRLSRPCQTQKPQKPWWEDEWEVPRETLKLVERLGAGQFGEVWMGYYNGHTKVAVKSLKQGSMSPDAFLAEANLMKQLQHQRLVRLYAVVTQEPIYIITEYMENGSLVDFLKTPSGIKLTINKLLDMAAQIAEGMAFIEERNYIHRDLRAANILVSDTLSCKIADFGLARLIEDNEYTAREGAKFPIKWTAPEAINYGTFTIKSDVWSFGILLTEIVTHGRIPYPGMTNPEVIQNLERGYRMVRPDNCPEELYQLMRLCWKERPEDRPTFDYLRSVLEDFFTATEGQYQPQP

SMILES | photolabeling of Lck in the presence of an ATP-competitive inhibitor of Lck [1] | decomposition of free ligand under UV (in words) [2] | photolabeling efficiency of Lck (in words) [1]
Nc1ncnc2c1ncn2CC(=O)N(CCNC(=O)CCCNC(=O)[C@H](Cc1ccc(C(=O)c2ccccc2)cc1)NC(=O)CCCNC(=O)CCCC[C@@H]1SC[C@@H]2NC(=O)N[C@@H]21)CC(=O)NCC(=O)O [Compound 6] | completely blocked |  | 
Nc1ncnc2c1ncn2CC(=O)N(CCNC(=O)[C@H]1CCCN1C(=O)[C@H](Cc1ccc(C(=O)c2ccccc2)cc1)NC(=O)CCCNC(=O)CCCC[C@@H]1SC[C@@H]2NC(=O)N[C@@H]21)CC(=O)NCC(=O)O [Compound 4] |  | almost identical to that of 1 | 
Nc1ncnc2c1ncn2CC(=O)N(CCNC(=O)[C@@H](CO)NC(=O)[C@H](Cc1ccc(C(=O)c2ccccc2)cc1)NC(=O)CCCNC(=O)CCCC[C@@H]1SC[C@@H]2NC(=O)N[C@@H]21)CC(=O)NCC(=O)O [Compound 2] | completely blocked |  | comparable to that of 1
Nc1ncnc2c1ncn2CC(=O)N(CCNC(=O)CNC(=O)[C@H](Cc1ccc(C(=O)c2ccccc2)cc1)NC(=O)CCCNC(=O)CCCC[C@@H]1SC[C@@H]2NC(=O)N[C@@H]21)CC(=O)NCC(=O)O [Compound 1] | completely blocked |  | 
Nc1ncnc2c1ncn2CC(=O)N(CCNC(=O)[C@@H](CCC(=O)O)NC(=O)[C@H](Cc1ccc(C(=O)c2ccccc2)cc1)NC(=O)CCCNC(=O)CCCC[C@@H]1SC[C@@H]2NC(=O)N[C@@H]21)CC(=O)NCC(=O)O [Compound 3] | completely blocked |  | comparable to that of 1
